# PfG6PD inh – PfG6PD (Plasmodium falciparum) enzyme inhibition. AID 504690. PfGluPho enzyme, NADPH resazurin-diaphorase fluorescence. inhibition, % at 20 µM. hit rate 0.78% among 350,000;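 active means inhibition reaching at least a set limit at 20 µM in the primary screen, cut at about 59% in these data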;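 further: 0% = DMSO wells with substrate and 100% = DMSO wells lacking glucose-6-phosphate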
# G6PDH counter – counter-screen for G6PDH assay hits: L. mesenteroides G6PDH inhibition; AID 1020; hit rate 0.12% among 200,000; Purified L. mesenteroides G6PDH, diaphorase/resazurin coupled fluorescence, 45 min; inhibition, % at 5 µM; in the data active means inhibition above about 50%
# HKDC1 inh – inhibitors of human hexokinase HKDC1; inhibition, % at 20 µM; Q2TB90; hit rate 0.16% among 340,000; recombinant HKDC1, G6PDH/diaphorase resazurin coupled fluorescence;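 active means inhibition above about 35% when tested at 20 µM, limit read from the data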;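 further: plate controls were DMSO wells with enzyme for no effect and DMSO wells lacking enzyme for full effect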
# Target sequence (Q2TB90 whole entry, looked up): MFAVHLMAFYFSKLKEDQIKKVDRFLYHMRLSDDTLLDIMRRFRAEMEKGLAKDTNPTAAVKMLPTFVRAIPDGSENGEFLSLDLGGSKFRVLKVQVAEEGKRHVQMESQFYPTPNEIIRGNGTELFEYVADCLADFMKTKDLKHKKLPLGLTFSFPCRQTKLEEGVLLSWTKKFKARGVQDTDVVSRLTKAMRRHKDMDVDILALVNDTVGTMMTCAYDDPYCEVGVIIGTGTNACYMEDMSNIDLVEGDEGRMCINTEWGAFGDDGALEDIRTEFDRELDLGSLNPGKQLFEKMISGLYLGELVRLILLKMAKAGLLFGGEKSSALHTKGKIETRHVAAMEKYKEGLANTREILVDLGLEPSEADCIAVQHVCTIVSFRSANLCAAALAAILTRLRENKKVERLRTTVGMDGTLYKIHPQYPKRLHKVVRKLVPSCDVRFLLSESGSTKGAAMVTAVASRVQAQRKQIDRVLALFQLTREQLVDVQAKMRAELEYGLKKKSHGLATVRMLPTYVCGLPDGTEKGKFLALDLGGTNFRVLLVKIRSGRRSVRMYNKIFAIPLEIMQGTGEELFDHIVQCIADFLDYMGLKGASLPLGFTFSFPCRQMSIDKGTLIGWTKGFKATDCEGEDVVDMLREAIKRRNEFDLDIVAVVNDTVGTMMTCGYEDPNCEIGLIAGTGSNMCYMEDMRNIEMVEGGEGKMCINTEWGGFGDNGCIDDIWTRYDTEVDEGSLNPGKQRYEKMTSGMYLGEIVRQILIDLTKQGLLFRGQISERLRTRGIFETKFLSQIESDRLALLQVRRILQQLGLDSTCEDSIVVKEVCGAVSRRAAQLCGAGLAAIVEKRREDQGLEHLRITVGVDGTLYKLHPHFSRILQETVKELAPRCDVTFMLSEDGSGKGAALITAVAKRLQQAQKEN
#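 Material: recombinant HKDC1 hexokinase; Amount: HKDC1 at 5 µg/mL; Medium: Tris pH 8.0 buffer with MgCl2, Tween-20, BSA, BME; Schedule: 90 min reaction incubation at room temperature, dark; Technique: coupled resazurin fluorescence, excitation 525 nm, emission 613 nm.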
# Diaphorase inh – diaphorase inhibition or chemical oxidation counter-screen. diaphorase resazurin-to-resorufin fluorescence, NADH, 16 min; bacterial (C. kluyveri) enzyme, not human. inhibition, % at 20 µM. hit rate 0.69% among 190,000. AID 1217;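 active means primary screen inhibition at 20 µM above a set limit, cut at about 50% in these data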;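 further: plate controls were DMSO with full reaction for no effect and wells lacking NADH for full effect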
#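 System: Bacterial diaphorase enzyme (C. kluyveri) | Incubation: 16-min room-temperature incubation before reading | Benchmarks: No-NADH positive control and DMSO neutral control | Measured by: Resorufin fluorescence 544/590 nm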
# HKDC1 act conf2 – confirmation of human HKDC1 activators; recombinant HKDC1, G6PDH/diaphorase resazurin fluorescence; stronger effect = lower value; AID 504708; hit rate 14% among 740; shares compounds with HKDC1 inh; inhibition, % at 20 µM;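 active means inhibition at or below a set negative limit, negative inhibition meaning the enzyme was activated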
# PfG6PD confirm – PfG6PD inhibition, single-dose confirmed; shares compounds with PfG6PD inh; recombinant PfGluPho, NADPH-diaphorase-resazurin fluorescence; inhibition, % at 20 µM; hit rate 34% among 2,400; AID 504753;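 active means inhibition of at least 50% at 20 µM in any single replicate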;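 further: 0% = DMSO with substrate and 100% = DMSO lacking glucose-6-phosphate substrate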
# Diaph ctr 10uM – inhibits diaphorase or oxidizes, flagging false PfG6PD hits. shares compounds with PfG6PD inh. diaphorase-coupled resazurin reduction, fluorescence, NADPH 10 uM. inhibition, % at 20 µM. hit rate 39% among 820. AID 504862;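 active means average inhibition reaching 50% or more with the compound at 20 µM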;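 further: resorufin red fluorescence formed as diaphorase reduces resazurin using NADPH; 0% = DMSO with enzyme and 100% = DMSO without enzyme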
# Diaphorase 30uM – diaphorase inhibition or oxidation at 30 uM NADPH; shares compounds with PfG6PD inh; Diaphorase/resazurin coupled assay, resorufin fluorescence; inhibition, % at 20 µM; hit rate 29% among 820; AID 504863;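 active means inhibition averaging 50% or more, tested at 20 µM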;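 further: 0% = DMSO with enzyme and 100% = DMSO wells lacking diaphorase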
# Numbers without * were called inactive; x = not tested or not shown; ! = not active in a repeat. Hits are enriched below; roughly 1.2% of the tested compounds scored in any of these assays.
SMILES,PfG6PD inh,G6PDH counter,HKDC1 inh,Diaphorase inh,HKDC1 act conf2,PfG6PD confirm,Diaph ctr 10uM,Diaphorase 30uM
O=C(Nc1ccc(Cl)c(Cl)c1)c1ccc2c(c1)OCO2,43,x,2,x,x,x,x,x
O=C1/C(=C/Nc2cccc([N+](=O)[O-])c2)CCc2ccccc21,67*,31,41*,39,5,35,x,x
N#CCC(C(=O)c1cccnc1)c1ccccc1 (centres undefined),9,x,x,x,x,x,x,x
Cc1ccc(C(=O)NCc2ccc(F)cc2)cc1NC1=NC2CS(=O)(=O)CC2S1 (centres undefined),7,x,2,x,x,x,x,x
COc1ccc(NC(=O)c2ccc3[nH]c(C)c(C)c3c2)c(OC)c1,62*,x,3,x,x,-4,x,x
CCOCCCNC(=O)c1ccc(/C=C2\Oc3ccccc3N(C)C2=O)cc1,-12,x,11,x,x,x,x,x
O=C(c1ccccc1)c1ccccc1C(=O)N1CCOCC1,2,4,-2,6,x,x,x,x
COc1ccccc1/C=N/NC(=O)c1nnn(-c2nonc2N)c1-c1ccccc1,16,x,0,x,x,x,x,x
O=C(CN1CCCCCC1)Nc1ccc(F)c(F)c1F,-13,5,-1,3,x,x,x,x
COc1ccc(CCn2c(Br)nc3c2c(=O)[nH]c(=O)n3C)cc1,-4,-5,-1,-11,x,x,x,x
COc1cc2cc(C(=O)N3CCOCC3)cc(-c3ccc(C)cc3)c2cc1OC,-7,x,5,x,x,x,x,x
O=[N+]([O-])c1ccc(Oc2cccc3cccnc23)c(Cl)c1,111*,x,4,x,x,80*,72*,60*
O=C(O)CCNc1cc(N2CCN(C(=O)c3ccco3)CC2)c2noc3c2c1C(=O)c1ccccc1-3,80*,x,39*,x,14,24,x,x
NC1=CC(=O)C(=O)c2ccccc21,71*,x,49*,x,49,33,x,x
COc1ccc(NC(=O)COc2cccc(-n3cnnn3)c2)cc1,-14,x,-5,x,x,x,x,x
CC(=O)N(C1=C(Cl)C(=O)c2ccccc2C1=O)C1CCCCC1,116*,x,58*,x,78,113*,98*,95*
Cc1ccc(C)c(-n2c3nc(=O)n(C)c(=O)c-3cc3ccccc32)c1,-8,x,3,x,x,x,x,x
COc1cc(N=c2ssnc2Cl)cc(OC)c1OC,83*,-3,-100,20,-46*,68*,-26,-22
Cc1nc2c(=O)[nH]c(=S)n(C)c2nc1C,65*,5,-20,2,x,35,x,x
NC(=O)C1CCN(C2=C(Cl)C(=O)c3ccccc3C2=O)CC1,74*,60*,47*,5,73,43,x,x
O=C(COC(=O)c1ccccn1)c1ccc([N+](=O)[O-])cc1,63*,x,5,x,x,41,x,x
Cc1ccc(-c2csc(NC(=O)c3ccc(Br)cc3)c2C(=O)O)cc1,117*,x,17,x,x,53*,40,35
Nc1ccc(S(=O)(=O)c2cc(O)c3ccccc3c2O)cc1,103*,x,55*,x,69,70*,33,19
Oc1c(Br)cc(Br)cc1C=Nc1cccc2ncccc12,48,x,31,x,x,36,x,x
CNCc1ccccc1Sc1cc(O)ccc1O,92*,58*,64*,32,65,97*,53*,18
O=C(O)CSc1cc(NS(=O)(=O)c2cccc([N+](=O)[O-])c2)c2ccccc2c1O,106*,x,59*,x,48,89*,51*,41
O=C1C(SCCO)=C(SCCO)C(=O)c2ccccc21,119*,x,72*,x,84,107*,87*,84*

# Source: PubChem (Sanford-Burnham Center for Chemical Genomics)
